Laboratory results: ChEMBL document CHEMBL1122482, “Optical resolution, absolute configuration, and activity of the enantiomers of proxyphylline” (J Med Chem, 1983)

Tests used:
[1] = Inhibition of human lung high-affinity cAMP phosphodiesterases (0.5-2 uM/L)
In short: (§1)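 Enzyme source was lung cytosol from homogenized unaffected tissue of a patient undergoing total pulmectomy for pulmonary carcinoma. Phosphodiesterase activity was measured essentially by the Thompson and Appleman method. Substrates were cAMP or cGMP at 0.5–2 μmol/L for the high-affinity form and 10–50 μmol/L for the low-affinity form. Inhibitor was added at 0.25–1.0 mmol/L. K_I came from Dixon plots of initial rates.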

[2] = molecular target: cGMP-specific 3',5'-cyclic phosphodiesterase (Homo sapiens, UniProt O76074); assay: Inhibition of human lung high-affinity cGMP phosphodiesterases (0.5-2 uM/L); in short: as §1
[3] = molecular target: cGMP-dependent 3',5'-cyclic phosphodiesterase (Homo sapiens, UniProt O00408); assay: Inhibition of human lung low-affinity cGMP phosphodiesterases (10-50 uM/L); in short: as §1
cGMP-dependent 3',5'-cyclic phosphodiesterase, sequence (O00408 whole entry): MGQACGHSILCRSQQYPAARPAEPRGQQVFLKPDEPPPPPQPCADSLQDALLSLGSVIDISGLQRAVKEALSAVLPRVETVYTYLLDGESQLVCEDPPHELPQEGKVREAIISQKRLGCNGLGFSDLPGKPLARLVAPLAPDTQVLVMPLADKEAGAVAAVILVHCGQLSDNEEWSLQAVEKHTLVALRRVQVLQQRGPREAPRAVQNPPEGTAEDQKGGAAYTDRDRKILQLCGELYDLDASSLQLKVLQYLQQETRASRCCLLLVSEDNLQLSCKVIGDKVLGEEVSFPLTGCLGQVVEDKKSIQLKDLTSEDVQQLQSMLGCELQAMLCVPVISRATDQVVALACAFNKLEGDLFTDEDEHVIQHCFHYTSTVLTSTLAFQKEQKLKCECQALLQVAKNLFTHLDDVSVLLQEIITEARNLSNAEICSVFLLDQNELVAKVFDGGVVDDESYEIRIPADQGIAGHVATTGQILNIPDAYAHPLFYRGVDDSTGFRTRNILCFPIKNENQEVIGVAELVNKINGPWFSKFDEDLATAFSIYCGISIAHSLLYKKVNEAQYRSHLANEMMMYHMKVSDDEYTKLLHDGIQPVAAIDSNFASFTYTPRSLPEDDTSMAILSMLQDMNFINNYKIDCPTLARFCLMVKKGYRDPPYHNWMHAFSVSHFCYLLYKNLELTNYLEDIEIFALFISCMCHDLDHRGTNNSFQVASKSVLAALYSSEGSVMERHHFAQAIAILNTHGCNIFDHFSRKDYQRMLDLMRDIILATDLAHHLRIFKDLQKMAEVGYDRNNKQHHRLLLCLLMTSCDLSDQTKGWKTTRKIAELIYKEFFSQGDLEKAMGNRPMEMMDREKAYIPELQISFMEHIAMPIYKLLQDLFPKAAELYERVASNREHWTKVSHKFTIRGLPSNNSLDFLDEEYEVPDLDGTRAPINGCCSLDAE

Ki [1] [µM]	Ki [2] [µM]	Ki [3] [µM]	SMILES
500	600	600	CC(O)Cn1cnc2c1c(=O)n(C)c(=O)n2C (centres undefined) [PROXYPHYLLINE]
500	600	600	C[C@@H](O)Cn1cnc2c1c(=O)n(C)c(=O)n2C [(R)-PROXYPHYLLINE]
400	600	700	C[C@H](O)Cn1cnc2c1c(=O)n(C)c(=O)n2C [(S)-PROXYPHYLLINE]
